# Assay results from ChEMBL document CHEMBL2390943, “Synthesis and preliminary evaluation steroidal antiestrogen-geldanamycin conjugates” (Bioorg Med Chem Lett, 2013).
# pIC50: −log10 of the molar value.
# Tests used:
# [1] = target: T1, Estrogen receptor (Homo sapiens) (UniProt P03372); test: Relative binding affinity to estrogen receptor-alpha (unknown origin)
# T1 sequence (whole entry): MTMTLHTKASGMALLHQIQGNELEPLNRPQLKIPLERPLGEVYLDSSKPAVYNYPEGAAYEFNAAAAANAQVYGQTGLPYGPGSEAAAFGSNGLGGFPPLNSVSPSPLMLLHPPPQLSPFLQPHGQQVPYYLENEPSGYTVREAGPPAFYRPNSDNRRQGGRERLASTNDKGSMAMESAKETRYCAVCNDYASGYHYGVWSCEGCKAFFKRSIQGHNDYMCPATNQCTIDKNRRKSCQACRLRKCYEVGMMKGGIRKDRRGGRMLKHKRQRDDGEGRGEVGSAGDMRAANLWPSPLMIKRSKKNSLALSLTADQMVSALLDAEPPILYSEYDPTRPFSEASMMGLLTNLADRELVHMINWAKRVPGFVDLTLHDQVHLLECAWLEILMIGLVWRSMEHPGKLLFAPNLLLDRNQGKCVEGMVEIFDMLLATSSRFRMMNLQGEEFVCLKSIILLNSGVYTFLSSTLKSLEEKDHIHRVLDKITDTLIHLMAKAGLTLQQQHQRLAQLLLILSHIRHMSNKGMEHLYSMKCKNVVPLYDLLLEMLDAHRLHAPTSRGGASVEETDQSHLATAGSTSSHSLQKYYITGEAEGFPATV
# SK-BR-3 = test: Antiproliferative activity against estrogen receptor deficient human SKBR3 cells after 72 hrs; assay type: functional, cell-based; settings: SK-BR-3, 72 h
# Procedure, shortened: (§1)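 Proliferation inhibition was measured in MCF-7 (ER-expressing) and SKBr3 (ER-lacking) human breast cancer cells. IC50 was taken as the concentration giving 50% inhibition.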
# MCF7 [2] = test: Antiproliferative activity against human MCF7 cells expressing estrogen receptor after 72 hrs; assay type: functional, cell-based; settings: MCF7, 72 h; procedure, shortened: as §1
# MCF7 [3] = test: Ratio of IC50 for estrogen receptor deficient human […] cells to IC50 for human MCF7 cells expressing estrogen receptor; assay type: functional
pIC50 (SK-BR-3),pIC50 (MCF7 [2]),SMILES,RBA [1] [%],Ratio IC50 (MCF7 [3])
,,CO[C@@]12[C@H](COC(N)=O)C3=C(C(=O)C(C)=C(NCc4cn(CCOCCOCCOc5ccc([C@H]6C[C@]7(C)[C@@H](O)CC[C@H]7[C@@H]7CCc8cc(O)ccc8[C@H]76)cc5)nn4)C3=O)N1C[C@H]1[C@@H]2N1C (stereo not given in full),7,
6.15,5.94,CO[C@H]1/C=C\C=C(/C)C(=O)NC2=CC(=O)C(NCc3cn(CCOc4ccc([C@H]5C[C@]6(C)[C@@H](O)CC[C@H]6[C@@H]6CCc7cc(O)ccc7[C@H]65)cc4)nn3)=C(C[C@@H](C)C[C@H](OC)[C@H](O)[C@@H](C)/C=C(\C)[C@@H]1OC(N)=O)C2=O (stereo in doubt),,
,,COc1cccc2c1C(=O)c1c(O)c3c(c(O)c1C2=O)C[C@@](O)(/C(CO)=N/NC(=O)c1ccc(OCCOCCOCCOCCOCc2cn(CCOCCOCCOCCN(C)CCOc4ccc([C@H]5C[C@]6(C)[C@@H](O)CC[C@H]6[C@@H]6CCc7cc(O)ccc7[C@H]65)cc4)nn2)cc1)C[C@@H]3O[C@H]1C[C@H](N)[C@H](O)[C@H](C)O1,,7
8.07,8.01,COC1=C2C[C@@H](C)C[C@H](OC)[C@H](O)[C@@H](C)/C=C(\C)[C@H](OC(N)=O)[C@@H](OC)/C=C\C=C(/C)C(=O)NC(=CC1=O)C2=O [GELDANAMYCIN],,
,4.82,CO[C@H]1/C=C\C=C(/C)C(=O)NC2=CC(=O)C(NCCCCCNC(=O)c3ccc(CC4CCCCc5c(nnn5CCOc5ccc([C@H]6C[C@]7(C)[C@@H](O)CC[C@H]7[C@@H]7CCc8cc(O)ccc8[C@H]76)cc5)C4(F)F)cc3)=C(C[C@@H](C)C[C@H](OC)[C@H](O)[C@@H](C)/C=C(\C)[C@@H]1OC(N)=O)C2=O (stereo in doubt),,
,,C#CCN(C)CCOc1ccc([C@H]2C[C@]3(C)[C@@H](O)CC[C@H]3[C@@H]3CCc4cc(O)ccc4[C@H]32)cc1,39,
7.39,6.99,CO[C@H]1/C=C\C=C(/C)C(=O)NC2=CC(=O)C(NCCOCCOCCOCCc3cn(CN(C)CCOc4ccc([C@H]5C[C@]6(C)[C@@H](O)CC[C@H]6[C@@H]6CCc7cc(O)ccc7[C@H]65)cc4)nn3)=C(C[C@@H](C)C[C@H](OC)[C@H](O)[C@@H](C)/C=C(\C)[C@@H]1OC(N)=O)C2=O (stereo in doubt),,
